Tests used:
DNA-PK = DNA-PK (Homo sapiens, UniProt P78527); experiment: DNA-PK inhibition assay; format: biochemical; settings: IC50 greater than 100 μM taken as not active; data not shown
PI3K isoforms = experiment: PI3K inhibition assay; format: biochemical; settings: any of the PI3K isoforms; IC50 greater than 100 μM taken as not active; data not shown
HeLa cells [1] = experiment: Sulphorhodamine blue; format: cell-based, human; settings: 25 μM Etoposide and/or 200nM LTUSI54, 4 h, 2 days recovery; vs control
Procedure, shortened: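 Sulphorhodamine B assay on HeLa cells seeded at 2x10^3 cells/well and left to adhere overnight. Treated 4 h with 25 μM Etoposide, 200nM test compound or both, then PBS-washed. Recovery 48 h in medium containing 200nM test compound, or DMSO only for control and Etoposide-alone wells. Absorbance read at 538 nm. Mean ± SEM of four replicates; two-tailed t-test vs control.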

HeLa cells [2] = experiment: CellTox green cytotoxicity assay; format: cell-based, human; settings: 24 h
γ-H2AX = experiment: Flow cytometry for γ-H2AX expression; format: cell-based, human; settings: for cells stained positive for γ-H2AX: 25 μM Etoposide, 200nM LTUSI54
HeLa cells [3] = experiment: Cell cycle analysis by flow cytometry; format: cell-based, human; settings: 4 h treatment; for cells in G2/M phase / cells in S phase: vs control
Procedure, shortened: (§1)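 HeLa cells (DMEM, 10 % FBS) treated 4 h with 25 μM Etoposide, 200nM test compound or both, with or without 2 days recovery in medium containing test compound. Harvested, fixed in 70 % ethanol at −20 °C overnight, then stained with 25 μg/ml propidium iodide plus 100 μg/ml RNase for 30 min at 37 °C in the dark. Doublets and debris gated out. Mean ± SEM, three independent experiments.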

p38α = experiment: Human phospho-kinase array, p38α; format: cell-based; settings: HeLa cells, 4 h; 25 μM Etoposide, 200nM LTUSI54; vs control
Procedure, shortened: (§2)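 HeLa cells in small flasks treated 4 h with medium, 25 μM Etoposide, 200nM test compound or combination, then lysed. Human phospho-kinase antibody membranes incubated overnight at 4 °C with lysate at 150 μg/ml protein. Detection antibody cocktail 2 h at room temperature, streptavidin-HRP 30 min, then chemiluminescence at increasing exposures. Fold change vs control; two runs with duplicate spots.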

p53 = experiment: Human phospho-kinase array, p53; format: cell-based; settings: HeLa cells, 4 h; 25 μM Etoposide, 200nM LTUSI54; vs control
Procedure, shortened: as §2

HeLa cells [4] = experiment: Sub G1 analysis; format: cell-based, human; settings: 25 μM Etoposide and/or 200nM LTUSI54, 4 h, 2 days recovery
Procedure, shortened: as §1

[5] = 4 h treatment followed by 2 days recovery

inhibitory effect on DNA-PK (IC50) (DNA-PK) | inhibitory effect on PI3K isoforms (IC50) (PI3K isoforms) | Compound | change in HeLa cell number (SRB) (HeLa cells [1]) | cytotoxic effect (CellTox green) (HeLa cells [2]; 200nM) | CellTox fluorescence (HeLa cells [2]; 100 μM, control 191 RFUs, p <0.0001) | cells stained positive for γ-H2AX (γ-H2AX; [5]) | cells stained positive for γ-H2AX (γ-H2AX; after 4 h treatment) | cells in G2/M phase (HeLa cells [3]; 2 days recovery) | cells in G2/M phase (HeLa cells [3]) | cells in S phase (HeLa cells [3]) | fold increase in activity (phosphorylation) of p38α (p38α) | fold increase in activation of p53 (p53) | apoptotic cells (sub G1 phase) (HeLa cells [4]) | fold decrease in γ-H2AX positive cells (γ-H2AX; 2 days recovery vs 4 h treatment) | cells in S phase (HeLa cells [3]; 2 days recovery) | cells in G1 phase (HeLa cells [3]; 2 days recovery, vs control and LTUSI54 alone (p < 0.0001))
no inhibitory effect | no inhibitory effect | 2-((3-methoxybut-3en-2-yl)amino)-8methyl-4H-benzo[1,3]oxazin-4one [LTUSI54] | significant reduction in cell numbers | no cytotoxic effect | 299.3 RFUs | 2.7% | 7.3% | reduction of cells in G2/M phase | significant reduction of cells in G2/M phase | significant increase in cells in S phase | 3.645 fold | 1.5 fold | – | – | – | –
– | – | COc1cc([C@@H]2c3cc4c(cc3[C@@H](O[C@@H]3O[C@@H]5CO[C@@H](C)O[C@H]5[C@H](O)[C@H]3O)[C@H]3COC(=O)[C@H]23)OCO4)cc(OC)c1O [Etoposide, reference compound] | significant reduction in cell number | – | – | 15% | about 80% | – | – | increase in cells in S phase | 2.64 fold | 3.5 fold | significant increase in apoptotic cells | more than 5 fold | significant increase | significant reduction in G1 cells

From PMC3825418 (Investigational New Drugs, 2013)
